This is a sample that favours compounds with a hit; in the whole collection about 3.8% have one here.
Measles CPE: protection of cells from measles virus; Measles virus-infected cells, CPE protection, absorbance; protection (pct of control), % at 4 µM; actives 1.5% (n = 140,000); in the data active means protection mostly above about 24%, no sharp cut-off; inactive means mostly below about 26%
Yeast growth inh: reduces growth of yeast BB579 in restrictive medium; S. cerevisiae BB579 growth, OD615, 48 h; actives 0.51% (n = 140,000); inhibition, % at 10 µM; AID 804;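 active means inhibition above a set limit, 3 SD over the mean compound inhibition, cut at about 44% in these data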
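Test system: Saccharomyces cerevisiae DeaD strain BB579, replicative lifespan model yeast | Buffer or medium: Restrictive CSMM-D medium | Doses: One dose, 10 µM compound with 0.25% DMSO | Incubation: 48 h exposure, 30 °C | Detection: Culture absorbance at 615 nm | Control set: Amphotericin B at 10 µg/mL as positive control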
RAM network inh: blocks the yeast RAM network; S. cerevisiae dse1pr::URA3 reporter, 5-FOA growth OD615, 2 d; analog-sensitive cbk1-as2 kinase mutant strain; AID 868; actives 1.8% (n = 190,000); inhibition, % at 50 µM;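 active means inhibition above a set limit, 3 SD over mean compound inhibition, cut at about 8.4% in these data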;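 further: inhibition rescues growth on 5-FOA so higher OD means more RAM inhibition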
Yeast lifespan up: extends the lifespan of yeast; S. cerevisiae growth with nicotinamide, OD615; deaD strain in restrictive glucose medium; inhibition of the nicotinamide effect, % at 10 µM; actives 0.68% (n = 130,000);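 active means inhibition above a set limit, placed 3 SD over the median of all compounds, cut at about 26% in these data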
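Assay system: engineered S. cerevisiae DeaD replicative-lifespan strain, galactose-grown log-phase cells; medium: restrictive CSMM-D dextrose medium; also added: nicotinamide, 1.5 mM, co-present with compound; schedule: 48 h compound exposure at 30 °C, humidified; detection: absorbance at 615 nm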
RAM efflux-def: restores 5-FOA growth of efflux-deficient yeast | shares compounds with RAM network inh | S. cerevisiae efflux-deficient reporter strain, 5-FOA growth OD615, 2 days | max inhibition, % | 1,200 tested, under 10 active | AID 1305; call rule not given here
Hits are given with their value; . = inactive; / = no result given.

SMILES	Measles CPE	Yeast growth inh	RAM network inh	Yeast lifespan up	RAM efflux-def
COc1ccc(-c2nc3ccccc3c(=O)n2CCOc2ccc(C)cc2C)cc1	.	.	15	.	.
Clc1ccc(SCCCCN2CCNCC2)cc1	.	.	.	.	/
COc1ccc(CN2C(=O)c3ccccc3C(/C=N\OCc3ccc(F)cc3)C2=O)cc1 (stereo not drawn)	.	.	.	.	/
CC(=O)c1cc(C(=O)c2ccccc2)sc1Nc1ccccc1	.	.	11.6	.	.
O=C(NN=C1CCCCCCCCCCC1)c1cccc(S(=O)(=O)N2CCOCC2)c1	.	.	.	.	/
CN(C)c1oc(-c2ccc(OCc3ccccc3)cc2)nc1C#N	.	.	14	.	.
O=C(CSc1nnc(-c2ccncc2)o1)Oc1ccccc1	.	.	.	.	/
O=C(Nc1nc(-c2ccc(Cl)s2)cs1)c1ccco1	/	/	.	/	/
CCC(=O)NC(=S)Nc1ccc(NC(=S)NC(=O)c2ccccc2)cc1	/	/	13	/	.
O=C(NC(=S)NNC(=O)c1cc2ccccc2cc1O)c1ccco1	/	/	.	/	/
O=C(c1cc(COc2ccc(F)cc2Cl)on1)N1CCCC(c2ccccc2)C1 (stereo not drawn)	/	/	13.1	/	.
COc1cc(CNC(=O)c2cccc(COc3ccc(Cl)cc3)c2)cc(OC)c1	.	.	11.9	.	.
COc1cccc(C(=O)c2c[nH]c(C(=O)NCCCN3CCOCC3)c2)c1	/	/	.	/	/
O=C(NCCc1ccccc1)c1c(O)c2cccc3c2n(c1=O)CC3	.	.	22	.	.
O=C(c1ccc(Cl)cc1[N+](=O)[O-])N(Cc1ccccc1)Cc1ccccc1	.	.	13	.	.
CSc1nc(NCc2ccco2)c2c3c(sc2n1)CN(C)CC3	.	.	.	.	/
C/C=C(/C)C(=O)O[C@@H]1c2c(ccc3ccc(=O)oc23)O[C@@H]1C(C)(C)OC(=O)/C(C)=C\C	.	.	18	.	.
COc1ccc(NS(=O)(=O)c2cc(NC(=O)Cc3cccs3)ccc2C)cc1	.	.	.	.	/
Cc1nnc(NC(=O)Nc2cccc(Cl)c2)s1	.	.	.	.	/
O=C(NCCCn1ccnc1)c1nn2c(C(F)(F)F)cc(-c3ccccc3)nc2c1Cl	/	/	.	/	/
CCOC(=O)c1cc(C#N)c(Oc2ccccc2)nc1-c1ccccc1	.	.	12	.	.
CC(C)OCCCNC(=O)c1c(N)n(/N=C/c2ccccn2)c2nc3ccccc3nc12	.	.	12	.	.
C=CCOc1cccc(/C=C2\C(=O)N(Cc3ccc(C)cc3)C(C)=C2C(=O)OC)c1	.	.	17.8	.	.
Cc1ccc(C(c2nnnn2C2CCCC2)N2CCc3ccccc32)cc1 (stereo not drawn)	.	.	12	.	.
Cc1ccccc1NC(=O)Cc1nc(CSc2nnc(-c3ccc4c(c3)OCO4)o2)cs1	.	.	.	.	/
SMILES	Measles CPE	Yeast growth inh	RAM network inh	Yeast lifespan up	RAM efflux-def
Cn1c(=O)c(C(=O)COC(=O)c2cc(C(F)(F)F)nc3ccccc23)c(N)n(Cc2ccccc2)c1=O	.	.	.	.	/
CCOC(=O)c1sc(NC(=O)CSc2nc3ccccc3o2)c(C(=O)OCC)c1C	.	.	.	.	/
CC(C)CCC(CC(C)O)c1n[nH]c(=S)n1-c1ccccc1 (stereo not drawn)	.	.	.	.	/
Cc1cc(C)c(S(=O)(=O)Nc2ccc3c(c2)CCC3)c(C)c1	.	.	13	.	.
C=CCn1c(SCc2c(C)noc2C)nc2sc3c(c2c1=O)CCCC3	.	.	.	.	/
CCC/C=C(\CCC)C(NS(=O)(=O)c1cccc2cccnc12)c1ccc(C(=O)OC)cc1 (stereo not drawn)	.	.	13	.	.
CCC(C)N1CCN(C(=O)c2cccs2)CC1 (stereo not drawn)	.	.	.	/	/
COc1ccc(-c2nc(N)n(C(=O)c3cccs3)n2)cc1	/	/	.	/	/
O=S(=O)(c1ccccc1)n1nc(-c2ccccc2)nc1NCc1ccco1	.	.	16	.	.
COc1cccc(-c2nc(C(N)=O)c3[nH]c(=O)n(-c4ccccc4)c3n2)c1OC	.	.	.	.	/
CN(CCc1ccccn1)C(=O)CCC1CCCN(C(=O)c2ccc3c(c2)OCCO3)C1 (stereo not drawn)	/	/	.	/	/
Cn1c(=O)c2c(ncn2CC(N)=O)n(C)c1=O	.	.	.	.	/
CCC(C)NC(=O)c1ccccc1NC(=O)c1ccc(CSc2ccccc2)cc1 (stereo not drawn)	.	.	20.1	.	.
COCCN1C(=O)/C(=C/c2ccc(N3CCCC3)cc2C)SC1=S	/	/	16.1	/	.
S=C(NCCc1ccccc1)N1CCc2ccccc2C1	/	/	.	/	/
COC(=O)c1cc2c(ccn2-c2ccc(F)cc2)n1Cc1ccc(OC)cc1	.	.	15	.	.
CC(C)c1ccc(CNc2cc(N3CCCC3)ccc2[N+](=O)[O-])cc1	.	.	19	.	.
Brc1ccc(Cn2c(-c3ccc(Br)o3)nc3ccccc32)o1	.	.	13.1	.	.
C/C(N)=C(/C#N)C(=O)CSc1nc2ccccc2c(=O)n1-c1ccc(C)c(Cl)c1	.	.	12	.	.
CC(C)=CCc1c(O)c(CC=C(C)C)c2c(c1O)C(=O)CC(c1ccc(O)cc1)O2 (stereo not drawn)	/	/	13	/	.
O=[N+]([O-])c1ccc(N2CCCC2)cc1NC(c1ccccc1)c1ccccc1	.	.	.	.	/
NC(=O)c1cccc(S(=O)(=O)N2CCCCC2)c1	.	.	.	.	/
O=S(=O)(Nc1nc2ccccc2nc1Nc1ccc2c(c1)OCCO2)c1cccs1	.	.	11.5	.	.
COc1ccc(CCNC(=O)CCc2ccc(S(=O)(=O)NC(C)C)cc2)cc1	.	.	.	.	/
O=C(COc1ccc(Br)cc1)NCc1ccccn1	.	.	.	.	/
SMILES	Measles CPE	Yeast growth inh	RAM network inh	Yeast lifespan up	RAM efflux-def
CCn1cc(C(=O)OCc2ccccc2)c(=O)c2ccc(C)nc21	.	.	.	.	/
Cc1ccc(NC(=O)c2ccccc2F)cc1S(=O)(=O)N1CCCCCC1	/	/	13.1	/	.
C=C(C)COc1ccc(-c2[nH]ncc2Oc2ccccc2OCC)c(O)c1	.	.	15.8	.	.
CCCn1c(NCc2ccccc2NS(=O)(=O)c2ccc(C)cc2)nc2ccccc21	.	.	.	.	/
COc1ccc(-c2nc3ccccc3c(=O)n2CCOc2ccccc2C)cc1	.	.	21	.	.
COc1ccc(Nc2nc3c(C)cccc3cc2C#N)c(OC)c1	.	.	12.2	.	.
CCNC(=O)CSc1nnc(-c2ccccc2Br)n1-c1cccc(C(F)(F)F)c1	.	.	11.9	.	.
O=C(NCCn1cc(SCc2ccc(F)cc2)c2ccccc21)c1ccccc1F	.	.	13	.	.
C=C(C)C1CC=C(C)/C(=N\NC(=S)Nc2ccc(C)cc2)C1 (stereo not drawn)	.	.	17	.	.
CSc1ccc(/C=C/C(=O)c2ccc(NC(=O)Cc3ccccc3)cc2)cc1	.	.	14	.	.
Cc1nc2nc(C)c(CCC(=O)N3CCc4ccccc43)c(C)n2n1	.	.	.	.	/
O=C(COC(=O)CC(c1ccccc1)c1ccccc1)Nc1ccc(F)c(F)c1	/	/	12	/	.
O=C(CNC(=S)N(Cc1ccccc1)Cc1ccccc1F)NCCc1ccc(Cl)cc1	/	/	36	/	.
Cc1ccccc1C(=O)Nc1cccc(C(=O)N/N=C/c2cc(Cl)cc([N+](=O)[O-])c2O)c1	/	/	.	/	/
